Test results: PubChem BioAssay
Values without a mark were called inactive. Inconclusive results are not listed. Calls of active or inactive are those of the source.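 Rule for the calls, unless noted: active = cell viability at or below a set limit in both duplicate runs, the limit being the all-compound median minus 4 SD (cut at about 23% in these data, passing the limit was not always enough); inconclusive = no clear call, values can overlap the other calls; inactive = the rest.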

Legend:
[1] = S. cerevisiae growth inhibition in permissive medium (OD615), pilot counter-assay for S. cerevisiae lifespan shortening project, permissive growth control (AID 705;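 active = growth inhibition above 25% in both replicates, a cutoff set 3 SD above the mean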); details: OD615, 24 h, at 10 µM, hits give high values
Procedure, shortened: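 System: S. cerevisiae with engineered DeaD lifespan system / Measured by: absorbance (optical density) at 615 nm / Read-out: reduction in yeast growth (OD615) / Times: 4 h cell pre-growth, 24 h exposure at 30 °C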

[2] = S. cerevisiae growth inhibition in restrictive medium, OD615, pilot screen, restrictive growth control, yeast lifespan reduction project (AID 706;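 active = growth inhibition above a set limit, 3 SD over mean compound inhibition, in both replicates, cut at about 43% in these data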;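 note: modified DeaD lifespan yeast strain shifted to restrictive glucose medium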); details: OD615, 48 h, at 10 µM, hits give high values
Procedure, shortened: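 System: Engineered S. cerevisiae DeaD strain | Buffer or medium: Glucose-based CSMM-D restrictive medium | Schedule: 4 h pre-incubation, 48 h exposure at 30 °C | Technique: Optical density at 615 nm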

[3] = doxorubicin toxicity protection in MRP-1 cells – H69AR cells, CellTiter-Glo, duplicate, MRP-1 activator project, pilot screen (AID 807;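 active = viability increase at or above a cutoff of the median across tested compounds plus 3 SD, cut at about 8.5% in these data, passing the limit was not always enough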;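 note: compound pretreatment 18-22 h then 72 h combined with doxorubicin; 0% = doxorubicin alone and 100% = vehicle without doxorubicin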); details: H69AR viability with doxorubicin, CellTiter-Glo luminescence; at 10 µM; hits give high values
[4] = viability of HCT116 without oncogenic beta-catenin – human colon tumor cells, pilot screen (AID 823); details: HCT116 beta-catenin knockout viability, CellTiter-Glo, 60 h; at 10 µM; hits give low values;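 note: 0% = wells killed by 20 µM Hyamine and 100% = untreated DMSO cell wells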
[5] = viability of PTEN-null HCT116 cells – cell-based, HCT116 clonal line, CellTiter-Glo, pilot screen (AID 824;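 active = viability at or below 27.92% in each of two runs, the all-compound median minus 4 SD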;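 note: 0% = 20 µM Hyamine control and 100% = vehicle cell control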); details: HCT116 PTEN-deleted viability, 60 h, at 10 µM, hits give low values
[6] = RAM pathway blockade in budding yeast – dse1pr::URA3 reporter, 5-FOA selection, pilot screen (AID 869;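 active = inhibition over a set limit, the all-compound mean plus 3 SD, in both replicate runs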;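 note: 0% = DMSO wells with no growth and 100% = 10 µM 1-NA-PP1 with full growth; RAM network block rescues cells from 5-FOA so hits raise OD615 growth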); details: S. cerevisiae dse1pr::URA3 5-FOA growth, OD615, 2 d; at 10 µM; hits give high values; strain carries analog-sensitive mutant Cbk1 kinase
[7] = RAM signaling pathway blockade in yeast – S. cerevisiae, Pdr1DBD-CYC8 efflux-inhibited sensitized strain, primary screen (AID 1298;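 active = RAM network inhibition above 8.4% in each of two replicates, 3 SD over the compound average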;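 note: 0% = DMSO untreated cells without growth and 100% = 10 µM 1-NA-PP1 full growth; higher means more yeast growth rescued from 5-FOA killing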); details: S. cerevisiae cbk1-as DSE1-URA3 strain, 5-FOA growth OD615, 2 d; at 50 µM; hits give high values

SMILES	growth inhibition [1]	growth inhibition [2]	viability increase [3]	viability [4]	viability [5]	inhibition [6]	RAM network inhibition [7]
CC(C)(C)SCCNS(=O)(=O)c1ccc(F)cc1	-4.57%	3.38%	0.35%	94.2%	89.5%	0.725%	0.56%
CCOc1ccc(N(CC(=O)N2CC=C(c3ccccc3)CC2)S(=O)(=O)c2c(C)noc2C)cc1	-3.46%	-23.9%	-3.95%	71.1%	64.9%	1.11%	0.32%
CCn1cc(C(=O)N2CCN(Cc3ccc4c(c3)OCO4)CC2)c2cc(OC)c(OC)cc2c1=O	-9.86%	-27.3%	-5.64%	96.1%	85.9%	0.125%	2.76%
CCC1Oc2nc(SC)nnc2-c2ccccc2N1C(=O)c1ccccc1 (stereo unspecified)	-2.41%	-2.26%	-5.16%	70.6%	58.1%	1.03%	3.93%
CCOC(=O)N1CCN(C(=O)CSc2nc3c(cnn3-c3ccccc3)c(=O)[nH]2)CC1	-2.34%	-4.3%	-4.92%	98.9%	99%	0.19%	-1.2%
O=C(NCCCNC(=O)c1ccco1)c1ccco1	-0.405%	0.005%	-2.35%	99.9%	107%	-0.525%	0.16%
CC1(C)CC(n2c(NCCO)nc3c(c2=O)C2(CCCC2)Cc2ccccc2-3)CCO1 (stereo unspecified)	11.7%	2.4%	-6.73%	96.2%	93.4%	0.65%	7.43%
CCCC(=O)NCCCCNC(=O)CCC	2.78%	2.44%	-0.9%	96.4%	101%	0.09%	4.07%
CCN(CC(=O)NCc1ccc(F)cc1)C(=O)C1CCN(C(=O)Nc2ccccc2)CC1	-2.92%	-6.36%	-0.13%	96.2%	98.6%	1.25%	0.37%
CCCNC(=O)C(Cc1ccccc1)NS(=O)(=O)c1ccc2c(c1)CCC(=O)N2 (stereo unspecified)	-5.35%	-3.94%	0.26%	101%	102%	0.755%	1.71%
Oc1c(C(c2cccc(F)c2)N2CCN(Cc3ccccc3)CC2)sc2ncnn12 (stereo unspecified)	-6.58%	3.16%	-0.83%	87.7%	80.7%	0.05%	-2.27%
CC(Nc1ncnc2nc[nH]c12)c1ccccc1 (stereo unspecified)	-8.48%	10.5%	-1.31%	95.3%	88.9%	0.985%	4.02%
CCOC(=O)CSc1nc2sc(C(=O)O)c(C)c2c(=O)[nH]1	0.2%	-4.45%	-1.82%	102%	103%	1.92%	3.85%
CCOC(=O)C1CCN(C(=O)c2ccc(Cl)c(NC3=NC4CS(=O)(=O)CC4S3)c2)CC1 (stereo unspecified)	-13.6%	-14.5%	-0.09%	107%	89.4%	1.65%	-0.37%
Cc1ccc(C2CC(c3cccc(Br)c3)n3nc(N)nc3N2)cc1 (stereo unspecified)	0.285%	22.3%	-1.6%	68.2%	67.2%	1.82%	5.91%
Cc1c(NC(=O)C2CCN(S(=O)(=O)c3ccccc3)CC2)c(=O)n(-c2ccccc2)n1C	-3.65%	-4.28%	-2.25%	96.5%	88.8%	1.45%	6.15%
CCN(CC)CC(O)COc1ccccc1C(=O)CCc1ccccc1 (stereo unspecified)	-17.4%	-14.3%	-4.88%	73%	80.5%	0.58%	4.17%

SMILES	growth inhibition [1]	growth inhibition [2]	viability increase [3]	viability [4]	viability [5]	inhibition [6]	RAM network inhibition [7]
CCOC(=O)Cn1c(C(C)=O)nc2ccccc21	-18.1%	-25.1%	0.94%	102%	94.8%	0.28%	0.32%
Cn1cccc1Cc1nnc(SCC(=O)NCCc2ccccc2)n1-c1ccc(F)cc1	-6.41%	5.7%	-2.38%	93.7%	93.3%	2.35%	5.42%
N=c1n(CCO)c2ccccc2n1CCOc1ccc(Cl)cc1Cl	-0.15%	4.96%	-8.35%	1.5% (active)	1.54% (active)	1%	0.72%
CCC1CCCCN1C(=O)CSc1nnc(-c2cccc(Cl)c2)o1 (stereo unspecified)	8.15%	46.1% (active)	-3.24%	86.8%	91.5%	1.4%	1.06%
CCOC(=O)c1ccc(NC(=O)CCC(=O)OC)cc1	5.7%	-1.83%	-1.2%	96.8%	98.3%	1.98%	3.41%
CN(CC(=O)N1CCCCCC1)S(=O)(=O)c1cccc2cccnc12	-6.24%	-27%	-4.51%	101%	82%	2.14%	-1.18%
CCSc1nnc(Cn2c(=O)sc3ccccc32)n1-c1ccccc1C	-2.14%	-4.08%	-1.61%	93.9%	89.7%	1.61%	8.51%
COc1ccc(C2CC(c3c(Cl)cccc3Cl)n3nc(N)nc3N2)cc1 (stereo unspecified)	-6.17%	5.1%	-1.64%	95.3%	88.1%	2.57%	6.67%
NC(=O)CSc1nc2ccccc2n1-c1ccccc1	-9.13%	1.74%	-0.83%	99%	97.5%	0.02%	0.62%
CCCCc1ccc(Nc2ncnc3nc[nH]c23)cc1	-6.71%	22.7%	2.8%	106%	94%	-0.1%	1.66%
CCc1cccc(NC(=O)CS(=O)Cc2nc(-c3ccc(C)cc3)oc2C)c1 (stereo unspecified)	9.24%	24.4%	-1.87%	96.1%	87.1%	1.46%	3.37%
O=C(O)CC1C(=O)NCCN1Cc1ccc(F)c(F)c1 (stereo unspecified)	-11.2%	3.21%	-1.31%	99.4%	88.2%	3.32%	-0.21%
c1ccc(-c2nnc(-c3ccccn3)nn2)nc1	34.5% (active)	88.1% (active)	0.07%	68.2%	83%	-0.025%	-3%
CCn1c2ccccc2c2nnc(SCN3C(=O)c4ccccc4C3=O)nc21	-12.1%	-1.02%	-3.94%	98.5%	100%	2.71%	5.66%
N#Cc1c(NC(=O)c2cc(C3CC3)on2)sc2c1CCC2	-1.24%	5.11%	-5.36%	38.9%	34.1%	3.44%	-1.72%
CCCNC(=O)C1CC(=O)N(c2ccc(OCC(=O)Nc3cccc(C)c3C)cc2)C1 (stereo unspecified)	-13.4%	-14.8%	-1.99%	106%	97.7%	2.35%	1.01%
